Results from ChEMBL document CHEMBL4118161, “Synthesis and evaluation of novel dimethylpyridazine derivatives as hedgehog signaling pathway inhibitors” (Bioorg Med Chem, 2018).
Activity calls are given as the source filed them. No cut-off for these calls is given here.

Key:
Mus musculus [1] = species on record: Mus musculus; assay: Inhibition of hedgehog signaling pathway in mouse Light2 cells at 100 nM after 48 hrs by Gli-luciferase reporter gene assay relative to control; format: cell-based
Method in brief: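 Single-concentration screen at 100 nM in Light II cells (NIH-3T3 with stable Gli-firefly luciferase reporter and Renilla luciferase vector), kept in DMEM/10% FBS with zeocin and G418 at 37°C, 5% CO₂. Cells treated 48 h; percent inhibition of Gli reporter from dual luciferase assay.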

[2] = Inhibition of hedgehog signaling pathway in mouse Light2 cells after 48 hrs by Gli-luciferase reporter gene assay; format: cell-based
Mus musculus [3] = assay: Toxicity in athymic nude mouse implanted with mouse Ptch+/- p53-/- medulloblastoma cells assessed as body weight loss at 10 to 20 mg/kg, po administered twice daily via gavage measured every other day during compound dosing; format: organism-based; conditions: in vivo
Method in brief: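 Nude mice bearing subcutaneous right-flank Ptch+/-p53-/- medulloblastoma fragment allografts, dosed by oral gavage twice daily (vehicle 0.5% NaCMC suspension) once tumors reached 150–200 mm³. Body weights recorded alongside caliper tumor measurements taken every other day; five animals per group.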

Medulloblastoma cell [4] = assay: Anti-tumor activity against mouse Ptch+/- p53-/- medulloblastoma cells implanted in athymic nude mouse assessed as tumor growth inhibition at 10 to 20 mg/kg, po administered twice daily via gavage measured every other day during compound dosing; format: functional, organism-based
Method in brief: (§1)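 Allograft from spontaneous intracranial medulloblastomas of Ptch+/-p53-/- mice, first passaged subcutaneously in athymic nude mice; 1 mm³ fragments implanted by trocar into the right flank. Oral gavage twice a day started at 150–200 mm³, in 0.5% NaCMC suspension. Caliper length and width taken every other day, V = L×W²/2. Five mice per group, means ± SEM.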

Medulloblastoma cell [5] = assay: Anti-tumor activity against mouse Ptch+/- p53-/- medulloblastoma cells implanted in athymic nude mouse assessed as tumor growth inhibition at 20 mg/kg, po administered twice daily via gavage measured every other day during compound dosing; format: functional, organism-based; method in brief: as §1

SMILES | inhibition (Mus musculus [1]) [%] | IC50 [2] [nM] | Activity (Mus musculus [3]) | TGI (Medulloblastoma cell [4]) | TGI (Medulloblastoma cell [5])
CN(C(=O)c1ccc(F)cc1C(F)(F)F)C1CCN(c2nnc(-c3ccnn3C)c3ccccc23)CC1 [TALADEGIB] | 95 | 2.26 |  |  | 
Cc1c(-c2ccc(Cl)cc2)nnc(N2CCC(NC(=O)c3ccc(F)cc3C(F)(F)F)CC2)c1C | 85 | 43.8 |  |  | 
Cc1c(-c2ccc(C#N)cc2)nnc(N2CCC(NC(=O)c3ccc(F)cc3C(F)(F)F)CC2)c1C | 111 | 8.5 |  |  | 
Cc1c(-c2ccnn2C)nnc(N2CCC(Nc3ccc(C(C)(C)O)nn3)CC2)c1C | 20.6 | > 100 |  |  | 
Cc1c(-c2ccnn2C)nnc(N2CCC(NC(=O)c3cc(F)ccc3C(F)(F)F)CC2)c1C | 82 | 61.5 |  |  | 
Cc1c(-c2ccnn2C)nnc(N2CCC(Nc3cnc(C(C)(C)O)cn3)CC2)c1C | 10.8 | > 100 |  |  | 
Cc1c(-c2ccnn2C)nnc(N2CCC(NC(=O)c3ccc(F)cc3C(F)(F)F)CC2)c1C | 89.5 | 2.33 | Non-Toxic | Active | 
Cc1c(-c2ccnn2C)nnc(N2CCC(NC(=O)c3ccc(Cl)cc3C(F)(F)F)CC2)c1C |  | 25.1 |  |  | 
Cc1c(-c2ccnn2C)nnc(N2CCC(Nc3ccc(C(C)(C)O)cn3)CC2)c1C | 31.8 | > 100 |  |  | 
Cc1c(-c2ccnn2C)nnc(N2CCC(Nc3cnc(S(C)(=O)=O)cn3)CC2)c1C | 23.8 | > 100 |  |  | 
Cc1c(-c2ccnn2C)nnc(N2CCC(NC(=O)Nc3ccccc3)CC2)c1C | 26.2 | > 100 |  |  | 
Cc1c(-c2ccncc2)nnc(N2CCC(NC(=O)c3ccc(F)cc3C(F)(F)F)CC2)c1C | 76 | 43.2 |  |  | 
Cc1c(-c2ccnn2C)nnc(N2CCC(NC(=O)NC3CCCC3)CC2)c1C | 24.4 | > 100 |  |  | 
Cc1c(-c2ccccc2)nnc(N2CCC(NC(=O)c3ccc(F)cc3C(F)(F)F)CC2)c1C | 90.2 | 25.5 |  |  | 
Cc1c(-c2ccnn2C)nnc(N2CCC(N(C)C(=O)c3ccc(F)cc3C(F)(F)F)CC2)c1C | 60.9 | 30 |  |  | 
COc1ccc(-c2nnc(N3CCC(NC(=O)c4ccc(F)cc4C(F)(F)F)CC3)c(C)c2C)cc1 | 74.5 | 22 |  |  | 

SMILES | inhibition (Mus musculus [1]) [%] | IC50 [2] [nM] | Activity (Mus musculus [3]) | TGI (Medulloblastoma cell [4]) | TGI (Medulloblastoma cell [5])
Cc1c(-c2ccnn2C)nnc(N2CC[C@@H](NC(=O)c3ccc(F)cc3C(F)(F)F)C2)c1C | 54.1 | 36.4 |  |  | 
CS(=O)(=O)c1ccc(C(=O)Nc2ccc(Cl)c(-c3ccccn3)c2)c(Cl)c1 [VISMODEGIB] | 108 | 2.46 |  |  | Active
Cc1c(-c2ccnn2C)nnc(N2CCC(NC(=O)Oc3ccccc3)CC2)c1C | 41.2 | > 100 |  |  | 
Cc1c(-c2ccnn2C)nnc(N2CCC(NC(=O)OC3CCCCC3)CC2)c1C | 26.6 | > 100 |  |  | 
Cc1c(-c2ccnn2C)nnc(N2CCC(NC(=O)c3c(F)cccc3C(F)(F)F)CC2)c1C | 79.8 | 42.9 |  |  | 
Cc1c(-c2ccnn2C)nnc(N2CCC(NC(=O)c3ccccc3C(F)(F)F)CC2)c1C | 79.7 | 32.8 |  |  | 
Cc1c(-c2ccnn2C)nnc(N2CCC(NC(=O)c3ccc(Sc4ccccc4)cc3C(F)(F)F)CC2)c1C | 82.8 | 32.5 |  |  | 
Cc1c(-c2ccnn2C)nnc(N2CCC(NC(=O)c3ccc(Oc4ccccc4)cc3C(F)(F)F)CC2)c1C | 78.9 | 36.5 |  |  | 
Cc1c(-c2ccnn2C)nnc(N2CCN(C(=O)c3ccc(F)cc3C(F)(F)F)CC2)c1C | -6.57 | > 100 |  |  | 
Cc1c(-c2ccnn2C)nnc(N2CCC(NC(=O)NC3CCCCCC3)CC2)c1C | 45.7 | > 100 |  |  | 
Cc1c(-c2ccccc2Cl)nnc(N2CCC(NC(=O)c3ccc(F)cc3C(F)(F)F)CC2)c1C | 106 | 7.02 |  |  | 
Cc1c(-c2ccnn2C)nnc(N2CCC(NC(=O)c3cccc(F)c3)CC2)c1C | 82.1 | > 100 |  |  | 
Cc1c(-c2ccnn2C)nnc(N2CCC(NC(=O)Nc3cccnc3)CC2)c1C | 3.47 | > 100 |  |  | 
Cc1ccc(-c2nnc(N3CCC(NC(=O)c4ccc(F)cc4C(F)(F)F)CC3)c(C)c2C)cc1 | 101 | 12.2 |  |  | 
Cc1c(-c2ccnn2C)nnc(N2CCC(NC(=O)c3ccc(Oc4ccccc4F)cc3C(F)(F)F)CC2)c1C | 91.5 | 16.6 |  |  | 
